Source: PubChem
hERG protect – hERG (human) protection from proarrhythmic block; activation (rescue from dofetilide block), less the hit threshold, % at 10 µM; 0.51% of 310,000 active; AID 1511; CHO-hERG, FluxOR thallium flux, dofetilide IC70 present;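 active means activation above the mean of controls blocked by dofetilide plus 5 SD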;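 further: thallium influx through hERG after potassium depolarization seen as dye fluorescence rise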
Cl transport mod – modulates chloride dependent transport by human KCC2 | KCC2 cells, thallium flux FluoZin-2 fluorescence | Q9H2X9 | B-score of Tl+ flux slope (higher = more flux/activation; lower = inhibition) at 10 µM | 2.2% of 190,000 active;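 active means thallium flux slope and its plate-corrected score both differing from the plate sample mean at a set confidence after two filtering rounds, in either direction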;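 further: slope of fluorescence scaled to starting intensity during 10 to 20 s after thallium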
KCNQ1 block – blocks the human KCNQ1 potassium channel | P51787 | CHO-K1 KCNQ1, FluxOR thallium flux fluorescence; active compounds read high | B-score at 10 µM | 1.3% of 310,000 active | AID 2642;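 active means compounds whose thallium flux B-score, printed positive for inhibition, exceeds three library SD while starting fluorescence stays within three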;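 further: channel opened by potassium depolarization with thallium stimulus after 20 min compound exposure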
KCNK3 block – human KCNK3 channel inhibition, primary screen; O14649; CHO-KCNK3 thallium flux, FluxOR fluorescence; active compounds read low; B-score at 10 µM; 0.84% of 340,000 active; AID 602410;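 active means B-score under library mean minus 4 SD, starting fluorescence ratio at most library mean plus 5 SD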;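 further: more negative B-score means stronger inhibition of thallium flux through KCNK3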
KCNK9 inh – human KCNK9 channel inhibition | Q9NPC2 | B-score at 10 µM | 1.2% of 310,000 active | HEK293 KCNK9, FluxOR thallium flux fluorescence; active compounds read low;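 active means ratio B-score over 3 SD below the library mean, with starting fluorescence within 5 SD of its mean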;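 further: negative B-score means less thallium flux so channel inhibition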
Target sequence (Q9NPC2 whole entry, looked up): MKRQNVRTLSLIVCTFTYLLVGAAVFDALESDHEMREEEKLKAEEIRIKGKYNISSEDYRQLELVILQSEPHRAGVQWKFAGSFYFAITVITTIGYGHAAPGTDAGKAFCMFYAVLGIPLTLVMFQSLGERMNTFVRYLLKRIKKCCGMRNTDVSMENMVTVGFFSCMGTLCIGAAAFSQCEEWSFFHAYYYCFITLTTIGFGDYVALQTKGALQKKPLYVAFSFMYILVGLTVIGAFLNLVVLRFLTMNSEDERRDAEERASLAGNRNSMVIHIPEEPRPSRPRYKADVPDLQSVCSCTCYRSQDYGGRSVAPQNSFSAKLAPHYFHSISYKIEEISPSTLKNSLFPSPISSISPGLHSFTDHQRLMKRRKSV
KCNQ1 act – potentiates or activates the human KCNQ1 potassium channel. P51787. CHO-K1 KCNQ1, thallium flux FluxOR fluorescence; active compounds read high. B-score at 10 µM. 0.35% of 310,000 active. AID 2648;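 active means fluorescence ratio B-score, a plate-corrected score, at least three library SD, with initial intensity B-score within 5 SD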
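Doses: Single concentration per compound, DMSO matched to controls | Test system: KCNQ1-transfected CHO-K1 cells | Timing: 90 min dye loading and 20 min compound exposure, both at room temperature | Measured by: Kinetic FluxOR thallium fluorescence, 10-s 1-Hz baseline, 110-s post-stimulus read | Medium: Assay buffer with matched DMSO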
KCC2 secondary – KCC2 (human) modulation, secondary assay; shares compounds with Cl transport mod; HEK293-KCC2, thallium flux, FluoZin2 fluorescence; active compounds read high; normalised thallium flux (F/F0 slope) at 10 µM; 15% of 3,700 active; AID 1713;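 active means thallium flux slope above the same plate's solvent-only control mean plus 3 SD; inconclusive means the two replicate wells disagree; inactive means no significant difference from solvent-only control wells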
KCC2 bumet counter – thallium flux despite bumetanide block in KCC2 cells, secondary assay 3; shares compounds with Cl transport mod; HEK293-KCC2 + bumetanide/ouabain, thallium flux FluoZin2; active compounds read high; normalized thallium flux at 10 µM; 49% of 3,700 active; AID 1714;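 active means thallium entry rate above the same plate's blocked-transporter control wells by more than 3 SD; inconclusive means the two repeat wells disagree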;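 further: raw slope of fluorescence over initial fluorescence between 10 and 20 s after thallium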
KCC2 sec2 – confirmation of human KCC2 transport modulators | shares compounds with Cl transport mod | HEK293-KCC2, thallium flux FluoZin2 fluorescence; actives lie on both sides; F/F0 rise rate, 10–20 s post-thallium | normalized thallium flux at 10 µM | 23% of 3,700 active | AID 1715;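 active means thallium flux slope more than 3 SD above or below the plate's solvent-only control mean, mostly below; inconclusive means the two repeat wells disagreed; inactive means no significant shift from solvent-only controls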;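 further: raw slope with 0.1% DMSO as baseline and bumetanide as block control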
HEK counter1 – counter-screen for KCC2 modulators: effect in parental HEK293 cells | thallium flux rate (normalised fluorescence) at 10 µM | thallium flux FluoZin2, ouabain; baseline-ratio fluorescence slope, 10–20 s after thallium | 46% of 3,700 active | shares compounds with Cl transport mod;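 active means thallium flux rate significantly above the same plate's solvent-only control wells, beyond their mean plus 3 SD; inconclusive means the two replicate wells gave conflicting results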
KCC2 ouabain – modulates human KCC2 on retest with ouabain | AID 1717 | HEK293-KCC2, thallium flux FluoZin2 fluorescence; bidirectional: low = inhibitor, high = activator | shares compounds with Cl transport mod | raw Tl+ flux slope (below DMSO = inhibition, above = activation) at 10 µM | 48% of 3,700 active;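 active means thallium flux slope beyond 3 SD from same-plate DMSO control mean in most replicates, usually higher, sometimes lower; inconclusive means repeat tests gave conflicting results; inactive means no significant difference from controls in most replicates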;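 further: slope of initial-normalized fluorescence between seconds 10 and 20 after thallium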
HEK293 Tl flux2 – counter-screen for KCC2 modulators: effect in parental HEK293 cells; shares compounds with Cl transport mod; thallium flux slope at 10 µM; 33% of 3,700 active; thallium flux FluoZin-2 fluorescence slope;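 active means thallium flux slope above the same plate's solvent-control mean plus 3 SD in both duplicate wells; inconclusive means duplicate wells that disagreed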;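 further: run without ouabain in cells lacking the KCC2 cotransporter; slope of fluorescence scaled to its starting value between 10 and 20 s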
* hit, by the source's call; i = inactive; ? = inconclusive; · = no result shown. The list is not random: actives were taken first. Their share in the collection is about 4.1%.

SMILES | hERG protect | Cl transport mod | KCNQ1 block | KCNK3 block | KCNK9 inh | KCNQ1 act | KCC2 secondary | KCC2 bumet counter | KCC2 sec2 | HEK counter1 | KCC2 ouabain | HEK293 Tl flux2
CCOc1ccc(CN2CCC(=O)NC2=O)cc1 | -22.6 | 0.711 | i | i | i | i | · | · | · | · | · | ·
CCOC(=O)CSc1nc2ccccc2c(=O)n1CCCCCC(=O)NCc1ccco1 | -11.0 | -4.07* | i | i | i | i | 0.00838 | ? | 0.0328 | 0.00705 | 0.0224 | 0.0109
Nc1nc(Nc2ccc(Cl)cc2)nc(NCc2ccco2)c1[N+](=O)[O-] | -2.4 | -0.826 | i | i | i | i | · | · | · | · | · | ·
COc1ccccc1OCCSc1nnnn1C1CCCCC1 | -9.9 | -1.13 | i | i | i | i | · | · | · | · | · | ·
CS(=O)(=O)Nc1ccc(C(=O)N2CCN(c3ccccc3)CC2)cc1 | -6.0 | 0.215 | i | i | i | i | 0.00771 | 0.00427 | 0.0266 | 0.00782 | 0.0184 | 0.00979
C1=C(c2cc3ccccc3cn2)CCCC1 | · | · | · | i | · | · | · | · | · | · | · | ·
O=C(Cn1c(-c2ccccc2)noc1=O)Nc1ccc(N2CCCCCC2)cc1 | -8.1 | · | i | i | i | i | 0.00783 | 0.006 | 0.0308 | 0.00759 | 0.0163* | 0.0108
CC(O)c1ccc2c(c1)OCCOCCN(C)CCOCCO2 (stereo not drawn) | -6.6 | -0.0336 | i | i | i | i | · | · | · | · | · | ·
N#CC(C#N)=C(N)CSc1cccc[n+]1[O-] | -7.9 | 0.111 | i | i | i | i | · | · | · | · | · | ·
C(=C\c1ccccc1)/CSc1nnc(-c2ccccc2)n1Cc1ccco1 | -10.7 | -2.92 | i | i | i | i | 0.0163 | ? | 0.0227* | 0.00418* | 0.0125* | 0.00745*
COc1ccc(C(=O)C2CCCN(Cc3cccn3-c3ccccn3)C2)cc1F (stereo not drawn) | -28.5 | -0.262 | i | i | i | i | · | · | · | · | · | ·
CC(NC(=O)COC(=O)CC(c1ccccc1)c1ccccc1)c1ccccc1 (stereo not drawn) | -13.1 | -4.73* | i | i | i | i | 0.008 | 0.00374 | 0.0268 | 0.00532* | 0.0176 | ?
CCc1ccc(OCCNC(=O)c2cc(SC)ccc2Cl)cc1 | -14.0 | -6.29* | i | i | i | i | 0.00668 | 0.00528 | 0.0251* | 0.00707 | ? | 0.0111
O=C1c2cccc3c([N+](=O)[O-])ccc(c23)C(=O)N1Cc1cccnc1 | -20.2 | -5.01* | i | i | i | i | 0.00411* | ? | 0.0263* | 0.00579* | 0.0138* | 0.00842*
COc1cccc(C(=O)Nc2cccc3ccccc23)c1 | -3.9 | · | i | i | i | i | · | · | · | · | · | ·
O=C(Nc1ccccc1)NC1CCCCCCC1 | -8.1 | · | i | i | i | i | · | · | · | · | · | ·
